# Test results taken from paper PMC10613959 (Toxicological Sciences, 2023).
# Read-outs that look alike come from different tables or passages of the source.
# What was measured:
# [1] = Blood partitioning assay for Rbp; format: in vitro ADME; conditions: both, human
# Procedure, shortened: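 Fresh pooled mixed-gender human whole blood (lithium heparin) and reference plasma centrifuged from the same blood were each incubated with 5 µM test compound at 37°C, n = 3. Reactions were stopped at 0 and 60 min. Rbp was derived by LC-MS/MS from test compound concentration in control plasma versus whole-blood supernatant. Chlorthalidone 5 µM served as positive control.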
# Cross filtration = format: in vitro ADME; conditions: both, human, pooled human plasma
# Procedure, shortened: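 Modified cross-ultrafiltration: 10 µM test compound in pooled mixed-gender human plasma, 60 min at 37°C, n = 3, then ultrafiltered beside blank plasma. Each retentate was mixed into the partner filtrate and the regenerated samples analysed by LC-MS/MS. Warfarin 10 µM was positive control. Stability was checked at 60 min against non-incubated control. Recovery-corrected mean PPB from filtrate; Fup = 100 − PPB.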
# [2] = Ex vivo skin penetration study of radiolabeled OMC; format: in vitro ADME; conditions: human skin; for Dermal delivery (Epidermis + Dermis + Receptor fluid), 14C-OMC / Dermis, distribution of 14C-OMC / Epidermis, distribution of 14C-OMC / Receptor fluid, distribution of 14C-OMC / Skin excess, distribution of 14C-OMC / Total recovery, 14C-OMC / Total strips (1–20), distribution of 14C-OMC: mean
# Procedure, shortened: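 Dermatomed skin, 350–450 µm, in flow-through diffusion cells (1 cm2 area), unoccluded, surface at 32°C ± 1°C. Receptor fluid (5% w/w BSA, 0.9% NaCl) flowed at 1.5 ml/h and was collected hourly. Runs ended at 30 min, 1, 2, 4, 8 h (n = 5) or 24 h (n = 12). Up to 20 tape strips; epidermis heat-separated from dermis; compartments counted by scintillation. Dermal delivery = epidermis + dermis + receptor fluid.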
# [3] = Metabolic stability in primary human hepatocytes in suspension; format: in vitro ADME; conditions: human, cryopreserved human hepatocytes in suspension (5 donor pool)
# Procedure, shortened: (§1)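 Cryopreserved human hepatocytes (5-donor pool, 0.8 × 10^6 cells/ml) in Williams E medium (25 mM HEPES, 2 mM L-glutamine) were incubated with test compound at 0.1, 1 and 10 µM, 37°C, n = 3. Sampled at 0, 15, 60, 90, 180 and 240 min; solvent ≤0.5% DMSO or 1% ACN. Heat-inactivated hepatocytes were the negative control. Parent loss was measured by LC-MS. CLint = −k·V (k, slope of log concentration vs time; V, incubation volume/cell number).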
# human hepatocytes = assay: as above; format: in vitro ADME; conditions: human suspension hepatocytes; compared with Naloxone
# Procedure, shortened: as §1
# [4] = Skin absorption parameters; set-up: species or system human; conditions: Fitted; for Vehicle/water partition coefficient: vehicle/formulation specific
# Procedure, shortened: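 A skin model in GastroPlus TCAT started from in silico predicted values for the vehicle, stratum corneum, epidermis and dermis. Its diffusivities and partition coefficients were fitted to skin penetration data: receptor-fluid time course where available, plus skin wash and layer distribution. Parameters were adjusted to minimise model–data difference and then used in the human dermal model. Vehicle/water partitioning is formulation-specific.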
# [5] = Scaling of in vitro CLint to in vivo CLint and CLliver; set-up: species or system human; conditions: scaled from the mean in vitro CLint
# Procedure, shortened: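 Mean in vitro hepatocyte CLint was scaled to in vivo CLint (l/h) using a scaling factor: million cells per gram of liver × grams of liver weight. In vivo CLint was then converted to hepatic clearance with two variations of the well-stirred liver model.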
# [6] = PBK population simulation of plasma concentrations; set-up: species or system human
# Procedure, shortened: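 GastroPlus population simulations reproduced the clinical designs. Lotion or non-aerosol spray, 2 mg/cm2 over 75% body surface, once at 0 h on day 1 and 4 times daily at 2-h intervals on days 2–4 (mixed multiple-dose profile). Alternatively, a 4% formulation over 90% body surface, about 22 mg/kg bw, in 3 male and 3 female subjects. Simulated-mean/observed-mean ratios for Cmax and AUC0−t; 10th–90th percentiles generated.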
# [7] = human plasma, topical sunscreen, ref Matta et al., 2020, cited from earlier work
# [8] = human skin, cited from earlier work
# [9] = ref Shand, 1976; cited from earlier work
# [10] = target dose 300 µg/cm^2, ref SCCS, 2021
compound,measurement,setting,value
"CCCCC(CC)COC(=O)C=Cc1ccc(OC)cc1 (stereo not shown) [OMC, octyl methoxycinnamate]","blood plasma ratio at 60 min, 5 µM",[1],0.73
same,"fraction unbound at 60 min, 10 µM",Cross filtration,0.0004
same,dermal delivered fraction of the applied dose,"[2]; all the conditions (30 min to 24 h), target dose 200 µg/cm^2",less than 0.5%
same,"Dermal delivery (Epidermis + Dermis + Receptor fluid), 14C-OMC",[2]; terminated at 30 min,0.10%
same,"Dermis, distribution of 14C-OMC",[2]; terminated at 30 min,0.004%
same,"Epidermis, distribution of 14C-OMC",[2]; terminated at 30 min,0.07%
same,"Receptor fluid, distribution of 14C-OMC",[2]; terminated at 30 min,0.02%
same,"Skin excess, distribution of 14C-OMC",[2]; terminated at 30 min,91.04%
same,"Total recovery, 14C-OMC",[2]; terminated at 30 min,91.65%
same,"Total strips (1–20), distribution of 14C-OMC",[2]; terminated at 30 min,0.51%
same,"Dermal delivery (Epidermis + Dermis + Receptor fluid), 14C-OMC",[2]; terminated at 1 h,0.06%
same,"Dermis, distribution of 14C-OMC",[2]; terminated at 1 h,0.01%
same,"Epidermis, distribution of 14C-OMC",[2]; terminated at 1 h,0.04%
same,"Receptor fluid, distribution of 14C-OMC",[2]; terminated at 1 h,0.003%
same,"Skin excess, distribution of 14C-OMC",[2]; terminated at 1 h,112.02%
same,"Total recovery, 14C-OMC",[2]; terminated at 1 h,112.38%
same,"Total strips (1–20), distribution of 14C-OMC",[2]; terminated at 1 h,0.30%
same,"Dermal delivery (Epidermis + Dermis + Receptor fluid), 14C-OMC",[2]; terminated at 2 h,0.11%
same,"Dermis, distribution of 14C-OMC",[2]; terminated at 2 h,0.005%
same,"Epidermis, distribution of 14C-OMC",[2]; terminated at 2 h,0.06%
same,"Receptor fluid, distribution of 14C-OMC",[2]; terminated at 2 h,0.04%
same,"Skin excess, distribution of 14C-OMC",[2]; terminated at 2 h,89.22%
same,"Total recovery, 14C-OMC",[2]; terminated at 2 h,90.06%
same,"Total strips (1–20), distribution of 14C-OMC",[2]; terminated at 2 h,0.73%
same,"Dermal delivery (Epidermis + Dermis + Receptor fluid), 14C-OMC",[2]; terminated at 4 h,0.12%
same,"Dermis, distribution of 14C-OMC",[2]; terminated at 4 h,0.01%
same,"Epidermis, distribution of 14C-OMC",[2]; terminated at 4 h,0.05%
same,"Receptor fluid, distribution of 14C-OMC",[2]; terminated at 4 h,0.06%
same,"Skin excess, distribution of 14C-OMC",[2]; terminated at 4 h,100.26%
same,"Total recovery, 14C-OMC",[2]; terminated at 4 h,100.75%
same,"Total strips (1–20), distribution of 14C-OMC",[2]; terminated at 4 h,0.37%
same,"Dermal delivery (Epidermis + Dermis + Receptor fluid), 14C-OMC",[2]; terminated at 8 h,0.20%
same,"Dermis, distribution of 14C-OMC",[2]; terminated at 8 h,0.01%
same,"Epidermis, distribution of 14C-OMC",[2]; terminated at 8 h,0.10%
same,"Receptor fluid, distribution of 14C-OMC",[2]; terminated at 8 h,0.09%
same,"Skin excess, distribution of 14C-OMC",[2]; terminated at 8 h,113.76%
same,"Total recovery, 14C-OMC",[2]; terminated at 8 h,114.46%
same,"Total strips (1–20), distribution of 14C-OMC",[2]; terminated at 8 h,0.50%
same,"Dermal delivery (Epidermis + Dermis + Receptor fluid), 14C-OMC",[2]; terminated at 24 h,0.28%
same,"Dermis, distribution of 14C-OMC",[2]; terminated at 24 h,0.02%
same,"Epidermis, distribution of 14C-OMC",[2]; terminated at 24 h,0.21%
same,"Receptor fluid, distribution of 14C-OMC",[2]; terminated at 24 h,0.06%
same,"Skin excess, distribution of 14C-OMC",[2]; terminated at 24 h,100.26%
same,"Total recovery, 14C-OMC",[2]; terminated at 24 h,100.96%
same,"Total strips (1–20), distribution of 14C-OMC",[2]; terminated at 24 h,0.41%
same,hepatocyte CLint,[3],43.3 µL/min/1e6 cells
same,hepatocyte CLint at 10 µM,[3],43.3 µL/min/1e6 cells
same,depletion in suspension hepatocytes,human hepatocytes,medium to fast depletion
same,Dermis diffusivity,[4],1.0E−07 cm^2/s
same,Dermis/water partition coefficient,[4],7.0E−01
same,Epidermis diffusivity,[4],3.0E−08 cm^2/s
same,Epidermis/water partition coefficient,[4],2.0E+01
same,Stratum corneum diffusivity,[4],2.0E−10 cm^2/s
same,Stratum corneum/water partition coefficient,[4],4.5E+02
same,Vehicle diffusivity,[4],7.0E−12 cm^2/s
same,Vehicle/water partition coefficient,[4],1.5E+05
same,In vivo CLint scaled,[5],312.0 l/h/kg liver
same,AUC0 − t Fold Difference (Simulated Mean/Observed Mean),[6]; Day 1,1.5
same,Cmax Fold Difference (Simulated Mean/Observed Mean),[6]; Day 1,1.5
same,AUC0 − t Fold Difference (Simulated Mean/Observed Mean),[6]; Day 4,2.7
same,Cmax Fold Difference (Simulated Mean/Observed Mean),[6]; Day 4,1.3
same,"Observed AUC0 − t, Geometric mean",[7]; Day 1,21.6 ng·h/mL
same,"Observed AUC0 − t, Range",[7]; Day 1,2.7 to 57.7 ng·h/mL
same,"Observed Cmax, Range",[7]; Day 1,0.6 to 5 ng/mL
same,"Observed AUC0 − t, Geometric mean",[7]; Day 4,103.4 ng·h/mL
same,"Observed AUC0 − t, Range",[7]; Day 4,45.1 to 213.5 ng·h/mL
same,"Observed Cmax, Range",[7]; Day 4,2.6 to 30.6 ng/mL
"CCCCC(CC)COC(=O)C(C#N)=C(c1ccccc1)c1ccccc1 (stereo not shown) [Octocrylene, octocrylene]","blood plasma ratio at 60 min, 5 µM",[1],0.73
same,"fraction unbound at 60 min, 10 µM",Cross filtration,0.0014
same,hepatocyte CLint,[3],16.9 µL/min/1e6 cells
same,hepatocyte CLint at 0.1 µM,[3],27.8 µL/min/1e6 cells
same,hepatocyte CLint at 1 µM,[3],15.2 µL/min/1e6 cells
same,hepatocyte CLint at 10 µM,[3],7.6 µL/min/1e6 cells
same,depletion in suspension hepatocytes,human hepatocytes,medium to fast depletion
same,Dermis diffusivity,[4],6.0E−08 cm^2/s
same,Dermis/water partition coefficient,[4],7.0E−01
same,Epidermis diffusivity,[4],2.0E−08 cm^2/s
same,Epidermis/water partition coefficient,[4],6.0E+02
same,Stratum corneum diffusivity,[4],2.0E−11 cm^2/s
same,Stratum corneum/water partition coefficient,[4],2.0E+03
same,Vehicle diffusivity,[4],6.2E−09 cm^2/s
same,Vehicle/water partition coefficient,[4],4.0E+05
same,In vivo CLint scaled,[5],121.7 l/h/kg liver
same,AUC0 − t Fold Difference (Simulated Mean/Observed Mean),[6]; Day 1,1.4
same,Cmax Fold Difference (Simulated Mean/Observed Mean),[6]; Day 1,1.2
same,AUC0 − t Fold Difference (Simulated Mean/Observed Mean),[6]; Day 4,1.4
same,Cmax Fold Difference (Simulated Mean/Observed Mean),[6]; Day 4,0.6
same,"Dermal delivery (Epidermis + dermis + receptor fluid), 14C-octocrylene","[8]; 24 h, mean, ref SCCS (2021)",0.15%
same,"Dermis, distribution of 14C-octocrylene","[8]; 24 h, mean, ref SCCS (2021)",0.012%
same,"Epidermis, distribution of 14C-octocrylene","[8]; 24 h, mean, ref SCCS (2021)",0.14%
same,"Receptor fluid, distribution of 14C-octocrylene","[8]; 24 h, mean, ref SCCS (2021)",0.0001%
same,"Skin excess, distribution of 14C-octocrylene","[8]; 24 h, mean, ref SCCS (2021)",97.96%
same,"Total recovery, 14C-octocrylene","[8]; 24 h, mean, ref SCCS (2021)",98.8%
same,"Total strips (1–20), distribution of 14C-octocrylene","[8]; 24 h, mean, ref SCCS (2021)",0.69%
same,absorbed dose into receptor fluid,[8]; [10],negligible
same,dermal delivered fraction of the applied dose,[8]; [10],less than 0.4%
same,"Observed AUC0 − t, Geometric mean",[7]; Day 1,20.0 ng·h/mL
same,"Observed AUC0 − t, Range",[7]; Day 1,6.4 to 38.1 ng·h/mL
same,"Observed Cmax, Range",[7]; Day 1,0.5 to 3.6 ng/mL
same,"Observed AUC0 − t, Geometric mean",[7]; Day 4,94.7 ng·h/mL
same,"Observed AUC0 − t, Range",[7]; Day 4,41.4 to 210.0 ng·h/mL
same,"Observed Cmax, Range",[7]; Day 4,2.6 to 38.7 ng/mL
CC(C)NCC(O)COc1cccc2ccccc12 (stereo not shown) [propranolol],bound to plasma,[9],90%–95
